In paper PMC5709104 (Haematologica, 2017):
pIC50: −log10 of the molar value. “Also recorded” adds a separate entry of the source. Blank lines part the entries; values can stand above or below the compound they belong to.

Experiments:
MOLM13 cells [1] = assay: Viable cell number and apoptosis by flow cytometry; type: cell-based, human
In short: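 Viable cell number and apoptosis in MOLM13 cells measured by flow cytometry. Single-agent runs used vehicle (0.1% DMSO) or varying doses of test compound for 48 h or 72 h. Combination runs used vehicle (0.2% DMSO), 1 μM cytarabine, test compound (10 or 50 nM) or both, for 48 h. Student's t-test against cytarabine-treated cells.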

resistant cells = conditions: cited from earlier work
AXL [2] = conditions: cited from earlier work
[3] = test system: refractory or relapse AML; conditions: single agent; cited from earlier work
OCI-AML3 cells = assay: Viable cell number and apoptosis by flow cytometry; type: cell-based; conditions: varying doses, 48 hours, OCI-AML3 (FLT3 WT)
In short: (§1)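 MV4;11 and OCI-AML3 cells incubated 48 h with vehicle (0.1% DMSO) or varying doses of test compound. Viable cell number and apoptosis measured by flow cytometry.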

PLK-1 mRNA = assay: qRT-PCR gene expression analysis; type: cell-based; conditions: 24 hours; for reduction of PLK-1 mRNA relative to B2M: MOLM13
In short: (§2)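 MOLM13 and MV4;11 cells incubated 24 h with vehicle or varying doses of test compound. Total RNA extracted and reverse transcribed. PLK-1, CDK1 and CCNB1 transcripts quantified by TaqMan qRT-PCR and normalized to B2M.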

AXL [4] = assay: Immunoblot analysis; type: cell-based; conditions: even at the lowest dose, 24 hours, MOLM13 and MV4;11
In short: (§3)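 MOLM13 and MV4;11 cells incubated 24 h with vehicle or varying doses of test compound, then lysed. Total protein separated by SDS-PAGE and immunoblotted, with infrared imaging detection. Densitometry ratios taken to tubulin loading control, or to the total protein for phospho-proteins.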

ERK phosphorylation = assay: Immunoblot analysis; type: cell-based; conditions: 10 nM, 24 hours, MOLM13
In short: as §3

CDK1 = assay: Immunoblot analysis; type: cell-based; conditions: 10 nM, 24 hours, MOLM13 and MV4;11
In short: as §3

MV4;11 cells [5] = assay: DNA synthesis and cell cycle assay; type: cell-based; conditions: 24 hours
In short: (§4)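 MOLM13 and MV4;11 cells exposed to vehicle or varying doses of test compound for 24 h. Cell cycle status assessed by FX Cycle Violet DNA staining and DNA synthesis by EdU incorporation (Click-It EdU kit), both read by flow cytometry. Student's t-test against vehicle-treated cells.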

PLK1 = assay: Immunoblot analysis; type: cell-based; conditions: 50 nM or 100 nM, 24 hours, MOLM13 and MV4;11
In short: as §3

[6] = test system: MOLM13 control shRNA (GFP) cells; assay: Viability and apoptosis by flow cytometry, control shRNA cells; type: cell-based, human; conditions: 10 nM, 48 hours
In short: (§5)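 MOLM13 cells carrying control shRNA (GFP target) or p53 shRNA incubated 48 h with varying doses of test compound. Viability and apoptosis measured by flow cytometry. p53 knockdown checked by immunoblot densitometry against tubulin. Student's t-test against GFP control.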

p38 phosphorylation = assay: Immunoblot analysis; type: cell-based; conditions: 24 hours, MOLM13; due to reduction of total p38
In short: as §3

FLT3 phosphorylation = assay: Immunoblot analysis; type: cell-based; conditions: 10 nM
In short: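 MOLM13 and MV4;11 cells exposed to vehicle or test compound, lysed, total protein resolved by SDS-PAGE, immunoblotted for FLT3 phosphorylation, with infrared imaging detection. Tubulin as loading control.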

MER = MER (Homo sapiens, UniProt Q12866); assay: Cell-based tyrosine kinase inhibition assay; conditions: recombinant kinase expressing Ba/F3 cells, 48 hr
MER, sequence (Q12866 21-999): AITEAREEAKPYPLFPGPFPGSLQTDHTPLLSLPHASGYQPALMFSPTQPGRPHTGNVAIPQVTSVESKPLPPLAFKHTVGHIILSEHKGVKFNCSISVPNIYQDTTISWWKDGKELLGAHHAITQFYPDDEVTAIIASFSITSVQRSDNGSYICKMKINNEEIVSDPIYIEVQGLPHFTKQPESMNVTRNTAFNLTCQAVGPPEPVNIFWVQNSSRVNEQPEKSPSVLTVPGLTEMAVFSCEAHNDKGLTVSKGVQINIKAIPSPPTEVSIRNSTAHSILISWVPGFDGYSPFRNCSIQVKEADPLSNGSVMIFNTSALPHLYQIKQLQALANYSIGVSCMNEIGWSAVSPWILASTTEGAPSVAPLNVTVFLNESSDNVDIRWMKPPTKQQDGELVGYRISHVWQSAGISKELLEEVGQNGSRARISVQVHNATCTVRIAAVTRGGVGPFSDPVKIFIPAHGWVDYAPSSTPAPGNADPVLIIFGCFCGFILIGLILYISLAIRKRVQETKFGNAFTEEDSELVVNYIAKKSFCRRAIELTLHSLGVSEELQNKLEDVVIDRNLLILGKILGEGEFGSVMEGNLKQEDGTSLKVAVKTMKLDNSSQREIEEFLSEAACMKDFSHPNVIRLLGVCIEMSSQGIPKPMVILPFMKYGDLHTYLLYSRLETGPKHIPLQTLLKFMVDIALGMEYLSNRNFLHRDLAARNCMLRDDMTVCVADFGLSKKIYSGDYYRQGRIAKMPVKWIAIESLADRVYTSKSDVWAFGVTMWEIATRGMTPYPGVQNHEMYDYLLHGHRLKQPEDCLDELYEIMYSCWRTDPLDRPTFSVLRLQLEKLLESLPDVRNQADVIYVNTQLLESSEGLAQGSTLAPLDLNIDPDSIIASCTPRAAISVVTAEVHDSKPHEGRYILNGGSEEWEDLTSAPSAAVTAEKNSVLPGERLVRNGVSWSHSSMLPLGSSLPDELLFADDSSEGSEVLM

CCNB1 mRNA = assay: qRT-PCR gene expression analysis; type: cell-based; conditions: 10 nM, 24 hours, MOLM13 and MV4;11
In short: as §2

CDK1 mRNA = assay: qRT-PCR gene expression analysis; type: cell-based; conditions: 10 nM, 24 hours, MOLM13 and MV4;11
In short: as §2

OCI-AML3 = assay: Reverse phase protein analysis; type: cell-based; conditions: RPPA, 24 hours, FLT3 WT OCI-AML3
AXL mRNA = assay: qRT-PCR gene expression analysis; type: cell-based; conditions: 24 hours
RB phosphorylation = assay: Immunoblot analysis; type: cell-based; conditions: even at the lowest dose, 24 hours, MOLM13 and MV4;11
In short: as §3

Cyclin B1 = assay: Immunoblot analysis; type: cell-based; conditions: 10 nM, 24 hours, MOLM13 and MV4;11
In short: as §3

MOLM13 p53 shRNA cells = assay: Viability and apoptosis by flow cytometry, p53 knockdown cells; type: cell-based, human; conditions: 10 nM, 48 hours
In short: as §5

HL60 = assay: Reverse phase protein analysis; type: cell-based; conditions: RPPA, 24 hours, FLT3 WT HL60
[7] = test system: MOLM13 cells in co-culture with MSC; assay: In vitro co-culture system with MSC, viability by flow cytometry; type: cell-based, human; conditions: 50 nM, 72 hours
In short: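 MOLM13 cells grown in monoculture or co-cultured with bone marrow-derived mesenchymal stromal cells (patient-derived, IRB-approved). Treated 72 h with vehicle or test compound. Viable cells measured by flow cytometry.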

MOLM13 luc/gfp cells = assay: Human AML murine xenograft model; type: in vivo, NSG mice
In short: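 MOLM13 cells lentivirally transduced with firefly luciferase/copGFP, injected into NSG mice. Control feed for one week, then control feed or feed containing 0.004% (~6 mg/kg daily; N=5 per group) or 0.013% (~20 mg/kg daily; N=9 control, N=10 treated) test compound. Leukemic burden by weekly IVIS imaging. Sternum (BM) and liver from moribund mice examined by H&E.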

MCL-1 = assay: Immunoblot analysis; type: cell-based; conditions: 24 hours
In short: as §3

HL60 cells = assay: Viable cell number and apoptosis by flow cytometry; type: cell-based; conditions: FLT3 WT HL60, data not shown
[8] = test system: MOLM13, MV4:11, OCI-AML3, and HL60 cells; assay: Trypan blue staining of cells collected for RPPA; type: cell-based; conditions: all other cases (vehicle or ONO-7475, 24 hours; MOLM13, MV4:11, OCI-AML3, HL60)
MV4;11 cells [9] = assay: Viable cell number and apoptosis by flow cytometry; type: cell-based; conditions: 10 nM, 48 hours
In short: as §1

FLT3 = FLT3 (Homo sapiens, UniProt P36888); assay: Cell-based tyrosine kinase inhibition assay; conditions: recombinant kinase expressing Ba/F3 cells, 48 hr
FLT3, sequence (P36888 27-993): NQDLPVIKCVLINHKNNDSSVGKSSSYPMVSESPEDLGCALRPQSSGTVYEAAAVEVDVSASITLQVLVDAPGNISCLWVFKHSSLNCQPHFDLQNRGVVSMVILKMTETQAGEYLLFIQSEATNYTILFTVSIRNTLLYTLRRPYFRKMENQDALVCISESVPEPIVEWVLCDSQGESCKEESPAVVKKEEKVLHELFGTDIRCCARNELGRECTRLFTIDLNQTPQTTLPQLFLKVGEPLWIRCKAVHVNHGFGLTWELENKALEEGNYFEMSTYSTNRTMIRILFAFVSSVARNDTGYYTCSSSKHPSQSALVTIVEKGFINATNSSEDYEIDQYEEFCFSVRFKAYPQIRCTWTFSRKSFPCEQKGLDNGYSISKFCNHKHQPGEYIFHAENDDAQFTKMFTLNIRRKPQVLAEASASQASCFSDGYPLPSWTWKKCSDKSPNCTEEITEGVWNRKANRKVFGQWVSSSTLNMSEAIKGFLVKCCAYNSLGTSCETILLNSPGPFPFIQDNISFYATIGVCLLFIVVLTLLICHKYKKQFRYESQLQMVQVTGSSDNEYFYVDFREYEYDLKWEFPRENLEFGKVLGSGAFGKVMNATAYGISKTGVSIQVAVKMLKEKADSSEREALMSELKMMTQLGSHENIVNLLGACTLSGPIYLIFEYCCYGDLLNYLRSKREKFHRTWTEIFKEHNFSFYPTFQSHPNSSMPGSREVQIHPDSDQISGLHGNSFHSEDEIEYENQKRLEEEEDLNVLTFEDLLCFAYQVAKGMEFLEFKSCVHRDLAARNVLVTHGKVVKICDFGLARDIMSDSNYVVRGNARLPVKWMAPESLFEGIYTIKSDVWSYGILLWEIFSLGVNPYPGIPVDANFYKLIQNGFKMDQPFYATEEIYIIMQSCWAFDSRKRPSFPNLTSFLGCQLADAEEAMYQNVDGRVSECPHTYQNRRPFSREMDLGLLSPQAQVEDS

MOLM13 cells [10] = assay: DNA synthesis and cell cycle assay; type: cell-based, human; conditions: 24 hours
In short: as §4

phosphorylation of S6 = assay: Immunoblot analysis; type: cell-based; conditions: 24 hours, MOLM13
In short: as §3

MOLM13 cells [11] = assay: Reverse phase protein analysis; type: cell-based, human; conditions: RPPA, 10 nM, 50 nM or 100 nM, 24 hours, at least 2-fold

Structure (SMILES): Nc1ccn([C@@H]2O[C@H](CO)[C@@H](O)[C@@H]2O)c(=O)n1 [AraC, Cytarabine, reference compound]
viable cell numbers and apoptosis, single agent (MOLM13 cells [1]; 1 μM AraC alone, 48 hours, MOLM13): effective

Structure (SMILES): Nc1nc(Nc2ccc3c(c2)CC[C@@H](N2CCCC2)CC3)nn1-c1cc2c(nn1)-c1ccccc1CCC2 [BGB324]
sensitisation to a combination of decitabine and vorinostat (resistant cells): could sensitize resistant cells

Structure (SMILES): CCc1nc(C(N)=O)c(Nc2ccc(N3CCC(N4CCN(C)CC4)CC3)c(OC)c2)nc1NC1CCOCC1 [Gilteritinib, gilteritinib]
pIC50 (AXL [2]): 9.15
patients achieving some response [3]: 40%
patients exhibiting inhibition of FLT3 phosphorylation [3]: 90%
tolerability [3]: well tolerated

pIC50 (MER): 9.00
pIC50 (FLT3): 6.83
Structure (SMILES): COc1cc2nccc(Oc3ccc(NC(=O)c4cc5c(n(-c6ccccc6)c4=O)CCCC5=O)nc3)c2cc1OC [ONO-7475]
apoptosis (OCI-AML3 cells): did not induce apoptosis
viable cell number (OCI-AML3 cells): slightly reduced
suppression of PLK-1 mRNA compared with MOLM13 (PLK-1 mRNA; 10 nM and 50 nM, MV4;11): more potently suppressed
reduction of PLK-1 mRNA relative to B2M (PLK-1 mRNA; 10 nM): ~ 60%
reduction of PLK-1 mRNA relative to B2M (PLK-1 mRNA; 50 nM): ~ 80%
AXL protein (AXL [4]): induced AXL
reduction of ERK phosphorylation (ERK phosphorylation): ~ 50%
CDK1 protein (CDK1): potently suppressed
suppression of DNA synthesis (MV4;11 cells [5]; 5 nM): > 2 fold
cell cycle status (MV4;11 cells [5]): potently induced G0/G1 arrest
PLK1 protein (PLK1): Little, if any, PLK1 was detected
apoptosis [6]: without inducing apoptosis
reduction of viability [6]: ~ 55%
p38 phosphorylation (p38 phosphorylation): p38 phosphorylation was reduced
p-FLT3 (FLT3 phosphorylation; MOLM13): greatly reduced
p-FLT3 (FLT3 phosphorylation; MV4;11): nearly eliminated
reduction of CCNB1 mRNA relative to B2M (CCNB1 mRNA): at least 60%
reduction of CDK1 mRNA relative to B2M (CDK1 mRNA): at least 60%
change (i.e., 2-fold) in the level of protein (OCI-AML3): no significant change
increase of AXL mRNA relative to B2M (AXL mRNA; 10 nM, MOLM13 and MV4;11): ~ 3.5 fold
increase of AXL mRNA relative to B2M (AXL mRNA; 50 nM, MOLM13): > 6 fold
increase of AXL mRNA relative to B2M (AXL mRNA; 50 nM, MV4;11): > 8 fold
RB phosphorylation (RB phosphorylation): blocked RB phosphorylation
Cyclin B1 protein (Cyclin B1): potently suppressed
apoptosis (MOLM13 p53 shRNA cells): ~ 20%
reduction of viability (MOLM13 p53 shRNA cells): > 70%
change (i.e., 2-fold) in the level of protein (HL60): no significant change
protection of AML cells by MSC from the inhibitor [7]: abrogated most of this effect
mice with reduced leukemic burden compared to control (IVIS imaging) (MOLM13 luc/gfp cells; 0.004% ONO-7475 feed, Day 14): three out of five
leukemia infiltration in the liver (H&E) (MOLM13 luc/gfp cells; 0.013% ONO-7475 feed): little, if any, AML cells in the liver; also recorded: minimal presence of MOLM13 cells in the liver
suppression of MCL-1 (MCL-1; 10 nM, MOLM13): > 80%
reduction of MCL-1 (MCL-1; 100 nM, MV4;11): 50%
sensitivity to drug (HL60 cells): resistant
viable cells (Trypan blue) [8]: > 95%
apoptosis (MV4;11 cells [9]): induced apoptosis
reduction of cell viability (MV4;11 cells [9]): > 50%
suppression of DNA synthesis (MOLM13 cells [10]; 5 nM): > 2 fold
cell cycle status (MOLM13 cells [10]): potently induced G0/G1 arrest
phosphorylation of S6 (phosphorylation of S6): inhibited the phosphorylation of S6
apoptosis (MOLM13 cells [1]; 10 nM, 48 hours, MOLM13): induced apoptosis
reduction of cell viability (MOLM13 cells [1]; 10 nM, 48 hours, MOLM13): > 50%
cells becoming apoptotic (MOLM13 cells [1]; 10 nM, 72 hours, MOLM13): > 70%
viable cells (MOLM13 cells [1]; 10 nM, 72 hours, MOLM13 monoculture): nearly eliminated all viable MOLM13 cells
viable cell numbers and apoptosis, single agent (MOLM13 cells [1]; ONO-7475 alone (10nM or 50 nM), 48 hours, MOLM13): effective
Proteins increased in MOLM13 cells by ONO-7475 (MOLM13 cells [11]): H2AX (phospho; pS140)
